How the values were obtained:
Assay type in all cases: biochemical
CYP2E1 = CYP2E1 (Homo sapiens, UniProt P05181); experiment: index substrate turnover in pooled HLM, HPLC; settings: for IC50: human, microsomes
CYP2C8 = molecular target: T1, CYP2C8 (Homo sapiens, UniProt P10632); experiment: index substrate turnover in pooled HLM, HPLC; settings: microsomes
T1 sequence (P10632 1-490): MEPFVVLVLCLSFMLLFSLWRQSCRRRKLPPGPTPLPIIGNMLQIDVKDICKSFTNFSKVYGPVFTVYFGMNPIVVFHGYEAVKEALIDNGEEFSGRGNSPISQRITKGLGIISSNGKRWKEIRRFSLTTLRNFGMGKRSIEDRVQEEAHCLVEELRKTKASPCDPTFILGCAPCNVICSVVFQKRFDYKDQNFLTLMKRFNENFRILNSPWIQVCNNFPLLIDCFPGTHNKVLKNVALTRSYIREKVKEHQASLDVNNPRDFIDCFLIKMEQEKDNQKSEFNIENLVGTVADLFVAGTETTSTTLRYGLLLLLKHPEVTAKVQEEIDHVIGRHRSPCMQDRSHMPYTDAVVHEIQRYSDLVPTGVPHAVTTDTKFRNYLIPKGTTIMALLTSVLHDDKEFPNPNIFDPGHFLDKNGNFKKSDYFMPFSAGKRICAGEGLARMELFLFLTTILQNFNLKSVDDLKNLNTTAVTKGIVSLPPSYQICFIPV
How it was run: (§1)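 Pooled HLMs (53 donors) in 50 mm phosphate pH 7.5 with 5 mm MgCl2, 0.5 mm NADP and an isocitrate/isocitric dehydrogenase regenerating system. Test compound at 0–600 μm (eight levels) was dried, reconstituted in 1% methanol, with or without 20-min 37°C preincubation. Substrates: phenacetin (1A2), bupropion (2B6), taxol (2C8), dextromethorphan (2D6). Acetonitrile stop (acidified for 2B6) with IS; HPLC-UV/fluorescence; duplicates; hyperbolic nonlinear-regression IC50.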

CYP2C19 = CYP2C19 (Homo sapiens, UniProt P33261); experiment: index substrate turnover in pooled HLM, HPLC; settings: microsomes
CYP1A2 = molecular target: T2, CYP1A2 (Homo sapiens, UniProt P05177); experiment: index substrate turnover in pooled HLM, HPLC; settings: microsomes
T2 sequence (P05177 2-516): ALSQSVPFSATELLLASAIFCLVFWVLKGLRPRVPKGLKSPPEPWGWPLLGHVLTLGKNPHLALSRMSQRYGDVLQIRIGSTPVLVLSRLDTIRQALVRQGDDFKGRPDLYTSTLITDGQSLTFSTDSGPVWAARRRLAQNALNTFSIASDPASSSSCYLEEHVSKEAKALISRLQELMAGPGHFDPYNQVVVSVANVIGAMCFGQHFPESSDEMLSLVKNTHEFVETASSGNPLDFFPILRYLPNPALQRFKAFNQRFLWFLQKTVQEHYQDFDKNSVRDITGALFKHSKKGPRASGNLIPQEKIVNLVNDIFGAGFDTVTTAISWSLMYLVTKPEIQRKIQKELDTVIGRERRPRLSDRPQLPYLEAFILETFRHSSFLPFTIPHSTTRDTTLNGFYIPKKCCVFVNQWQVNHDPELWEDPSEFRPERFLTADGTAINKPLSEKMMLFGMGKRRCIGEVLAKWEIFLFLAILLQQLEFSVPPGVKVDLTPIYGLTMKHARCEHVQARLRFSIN
How it was run: as §1

CYP2D6 = CYP2D6 (Homo sapiens, UniProt P10635); experiment: index substrate turnover in pooled HLM, HPLC; settings: microsomes
How it was run: as §1

UGT2B15 = molecular target: T3, UGT2B15 (Homo sapiens, UniProt P54855); experiment: glucuronidation of index substrate in pooled HLM, HPLC-UV; settings: without preincubation; pH 7.5, 10 mM UDPGA, alamethicin
T3 sequence (P54855 24-530): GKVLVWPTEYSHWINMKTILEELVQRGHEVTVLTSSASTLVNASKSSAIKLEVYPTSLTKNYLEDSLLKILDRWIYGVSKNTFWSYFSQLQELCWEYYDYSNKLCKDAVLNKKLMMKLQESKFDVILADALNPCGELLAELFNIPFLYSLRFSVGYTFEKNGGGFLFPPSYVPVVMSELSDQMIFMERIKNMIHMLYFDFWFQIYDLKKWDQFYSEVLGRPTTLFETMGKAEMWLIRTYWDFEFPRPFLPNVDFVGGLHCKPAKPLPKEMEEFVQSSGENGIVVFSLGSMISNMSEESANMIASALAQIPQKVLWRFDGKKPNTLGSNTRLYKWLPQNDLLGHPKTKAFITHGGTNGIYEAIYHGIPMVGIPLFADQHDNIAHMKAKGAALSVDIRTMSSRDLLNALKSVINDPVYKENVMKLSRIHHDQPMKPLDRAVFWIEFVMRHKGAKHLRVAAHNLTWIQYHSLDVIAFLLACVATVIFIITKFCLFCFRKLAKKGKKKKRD
How it was run: (§2)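 Pooled HLMs (53 donors, 50–500 μg/ml) in 50 mm phosphate pH 7.5 with 5 mm MgCl2 and alamethicin […]. Test compound at 0–250 μm (seven levels) was dried, reconstituted in 1% methanol and not preincubated. Reactions started with UDPGA (10 mm final). Substrates: AZT (UGT2B7), oxazepam (UGT2B15). Acetonitrile stop (acidified for UGT2B7) with IS; HPLC-UV; duplicates; IC50 by nonlinear regression.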

CYP2B6 = molecular target: T4, CYP2B6 (Homo sapiens, UniProt P20813); experiment: index substrate turnover in pooled HLM, HPLC; settings: microsomes
T4 sequence (P20813 1-491): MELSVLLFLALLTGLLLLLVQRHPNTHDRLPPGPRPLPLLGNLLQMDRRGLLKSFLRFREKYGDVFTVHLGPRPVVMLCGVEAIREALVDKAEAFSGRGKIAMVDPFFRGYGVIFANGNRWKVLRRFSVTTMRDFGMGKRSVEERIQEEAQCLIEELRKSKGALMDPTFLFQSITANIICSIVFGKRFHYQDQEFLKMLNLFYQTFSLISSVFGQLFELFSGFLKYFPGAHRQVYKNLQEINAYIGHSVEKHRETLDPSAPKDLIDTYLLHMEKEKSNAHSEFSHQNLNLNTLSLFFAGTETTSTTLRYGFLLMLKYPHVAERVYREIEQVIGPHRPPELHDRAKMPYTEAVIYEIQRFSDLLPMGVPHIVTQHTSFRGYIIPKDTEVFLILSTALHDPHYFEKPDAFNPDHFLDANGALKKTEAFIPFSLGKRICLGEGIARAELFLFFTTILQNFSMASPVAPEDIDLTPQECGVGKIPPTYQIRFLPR
How it was run: as §1

UGT2B7 = molecular target: T5, UGT2B7 (Homo sapiens, UniProt P16662); experiment: glucuronidation of index substrate in pooled HLM, HPLC-UV; settings: without preincubation; pH 7.5, 10 mM UDPGA, alamethicin
T5 sequence (P16662 24-529): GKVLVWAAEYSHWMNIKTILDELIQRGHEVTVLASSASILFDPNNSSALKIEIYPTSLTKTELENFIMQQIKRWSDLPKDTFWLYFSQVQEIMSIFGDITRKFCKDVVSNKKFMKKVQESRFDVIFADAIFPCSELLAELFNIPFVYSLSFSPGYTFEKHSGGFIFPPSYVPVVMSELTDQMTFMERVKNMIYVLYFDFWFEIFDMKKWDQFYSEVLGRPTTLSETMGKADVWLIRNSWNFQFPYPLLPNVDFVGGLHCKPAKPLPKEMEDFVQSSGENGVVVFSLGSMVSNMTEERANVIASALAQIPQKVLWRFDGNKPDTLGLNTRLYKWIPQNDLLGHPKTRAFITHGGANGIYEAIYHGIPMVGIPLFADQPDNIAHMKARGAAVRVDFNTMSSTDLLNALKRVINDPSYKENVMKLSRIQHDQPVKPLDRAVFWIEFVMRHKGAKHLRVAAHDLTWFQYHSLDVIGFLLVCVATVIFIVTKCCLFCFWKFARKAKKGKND
How it was run: as §2

CYP2C9 = CYP2C9 (Homo sapiens, UniProt P11712); experiment: index substrate turnover in pooled HLM, HPLC; settings: microsomes
UGT1A6 = molecular target: T6, UGT1A6 (Homo sapiens, UniProt P19224); experiment: glucuronidation of index substrate in pooled HLM, HPLC-UV; settings: without preincubation; pH 7.5, 10 mM UDPGA, alamethicin
T6 sequence (P19224 27-532): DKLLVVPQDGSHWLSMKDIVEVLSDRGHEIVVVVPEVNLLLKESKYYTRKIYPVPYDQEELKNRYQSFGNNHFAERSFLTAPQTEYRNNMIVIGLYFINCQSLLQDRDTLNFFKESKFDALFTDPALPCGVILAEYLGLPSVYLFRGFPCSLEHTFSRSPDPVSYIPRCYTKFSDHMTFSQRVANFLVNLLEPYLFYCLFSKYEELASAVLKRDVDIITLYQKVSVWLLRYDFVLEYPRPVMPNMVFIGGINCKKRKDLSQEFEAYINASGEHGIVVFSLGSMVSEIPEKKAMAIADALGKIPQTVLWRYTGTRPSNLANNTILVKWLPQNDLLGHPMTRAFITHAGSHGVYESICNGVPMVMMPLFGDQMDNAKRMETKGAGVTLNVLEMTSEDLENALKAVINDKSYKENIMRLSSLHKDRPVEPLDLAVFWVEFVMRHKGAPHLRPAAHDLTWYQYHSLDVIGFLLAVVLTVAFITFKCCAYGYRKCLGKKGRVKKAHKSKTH

[1] = without preincubation, 37 °C, solvent effect

CYP2E1, sequence (P05181 whole entry): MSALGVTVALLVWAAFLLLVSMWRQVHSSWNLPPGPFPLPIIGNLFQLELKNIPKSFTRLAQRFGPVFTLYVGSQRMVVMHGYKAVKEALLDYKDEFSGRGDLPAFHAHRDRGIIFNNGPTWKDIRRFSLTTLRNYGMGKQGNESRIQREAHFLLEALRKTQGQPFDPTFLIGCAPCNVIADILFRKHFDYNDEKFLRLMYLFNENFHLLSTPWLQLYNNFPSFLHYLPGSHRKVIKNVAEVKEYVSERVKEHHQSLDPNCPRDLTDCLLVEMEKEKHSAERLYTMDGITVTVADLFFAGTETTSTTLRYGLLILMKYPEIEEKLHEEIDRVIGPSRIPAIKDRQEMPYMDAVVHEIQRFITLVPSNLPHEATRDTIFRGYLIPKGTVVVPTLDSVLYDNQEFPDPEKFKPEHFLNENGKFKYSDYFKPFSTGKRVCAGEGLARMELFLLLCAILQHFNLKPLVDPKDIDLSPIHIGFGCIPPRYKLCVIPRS
CYP2D6, sequence (P10635 whole entry): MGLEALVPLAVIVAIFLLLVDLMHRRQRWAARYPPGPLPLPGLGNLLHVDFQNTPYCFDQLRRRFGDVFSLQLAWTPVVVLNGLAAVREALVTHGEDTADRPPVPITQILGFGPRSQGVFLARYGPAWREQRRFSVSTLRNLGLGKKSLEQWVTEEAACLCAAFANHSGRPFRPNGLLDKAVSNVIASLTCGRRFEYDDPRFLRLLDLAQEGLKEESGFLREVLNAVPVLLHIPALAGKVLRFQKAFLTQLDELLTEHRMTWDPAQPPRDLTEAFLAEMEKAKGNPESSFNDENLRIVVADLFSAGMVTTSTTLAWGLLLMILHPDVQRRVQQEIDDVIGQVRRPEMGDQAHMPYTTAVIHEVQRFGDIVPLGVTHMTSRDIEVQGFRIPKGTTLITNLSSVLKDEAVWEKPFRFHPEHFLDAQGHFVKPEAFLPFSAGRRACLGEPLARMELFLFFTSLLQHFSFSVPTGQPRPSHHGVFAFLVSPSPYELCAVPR
CYP2C19, sequence (P33261 whole entry): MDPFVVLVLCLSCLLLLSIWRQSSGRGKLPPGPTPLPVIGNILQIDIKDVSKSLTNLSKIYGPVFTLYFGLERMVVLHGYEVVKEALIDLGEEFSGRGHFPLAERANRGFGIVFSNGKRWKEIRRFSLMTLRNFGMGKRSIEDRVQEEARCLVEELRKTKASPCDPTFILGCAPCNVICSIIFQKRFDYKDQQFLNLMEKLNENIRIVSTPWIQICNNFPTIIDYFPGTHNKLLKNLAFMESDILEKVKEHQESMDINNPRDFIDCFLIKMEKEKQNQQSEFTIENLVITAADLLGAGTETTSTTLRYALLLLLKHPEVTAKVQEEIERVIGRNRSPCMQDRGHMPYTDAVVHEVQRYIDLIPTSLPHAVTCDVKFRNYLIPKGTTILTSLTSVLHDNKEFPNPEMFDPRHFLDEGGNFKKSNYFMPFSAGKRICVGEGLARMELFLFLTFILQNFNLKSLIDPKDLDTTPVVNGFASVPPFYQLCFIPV
CYP2C9, sequence (P11712 whole entry): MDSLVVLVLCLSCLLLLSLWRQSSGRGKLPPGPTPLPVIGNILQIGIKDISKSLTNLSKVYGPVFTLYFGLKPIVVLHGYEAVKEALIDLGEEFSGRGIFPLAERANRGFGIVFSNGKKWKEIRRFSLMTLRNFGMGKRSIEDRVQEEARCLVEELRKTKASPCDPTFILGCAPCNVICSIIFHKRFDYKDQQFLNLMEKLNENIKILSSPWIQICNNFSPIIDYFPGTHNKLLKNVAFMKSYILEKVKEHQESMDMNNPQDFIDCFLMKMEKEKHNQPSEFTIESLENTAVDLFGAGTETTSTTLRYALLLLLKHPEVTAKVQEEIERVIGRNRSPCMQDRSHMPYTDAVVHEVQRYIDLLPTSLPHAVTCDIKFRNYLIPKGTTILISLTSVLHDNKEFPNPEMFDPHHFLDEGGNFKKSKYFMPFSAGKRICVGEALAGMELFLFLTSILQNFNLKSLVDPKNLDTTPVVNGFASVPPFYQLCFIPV

Row | IC50 (CYP2E1) | IC50 (CYP2C8) | IC50 (CYP2C19) | IC50 (CYP1A2) | IC50 (CYP2D6) | IC50 (UGT2B15) | IC50 (CYP2B6) | MEOH / W/O (%) (CYP2E1; [1]) | DMSO / W/O (%) (CYP2E1; [1]) | IC50 (UGT2B7) | IC50 (CYP2C9) | IC50 (UGT1A6) | Structure (SMILES)
1 | 66.2 µM | 2.4 µM | 140 µM | 5.2 µM | 234 µM | > 250 µM | 89.2 µM | – | – | – | – | – | O=c1c(O)c(-c2ccc(O)c(O)c2)oc2cc(O)cc(O)c12 [quercetin]
2 | – | – | – | – | – | – | – | 0.63 % (v/v) | – | – | – | – | CO [methanol]
3 | – | – | – | – | – | – | – | – | 0.06 % (v/v) | – | – | – | C[S+](C)[O-] [DMSO]
4 | 89.3 µM | 2.5 µM | 47.9 µM | 3.5 µM | 153 µM | > 250 µM | 103 µM | – | – | > 250 µM | 28.9 µM | > 250 µM | O=c1cc(-c2ccc(O)c(O)c2)oc2cc(O)cc(O)c12 [luteolin]
